From ChEMBL document CHEMBL1137333, “Synthesis, radiosynthesis, and biological evaluation of carbon-11 labeled 2beta-carbomethoxy-3beta-(3'-((Z)-2-haloethenyl)phenyl)nortropanes: candidate radioligands for in vivo imaging of the serotonin transporter with positron emission tomography” (J Med Chem, 2006)

Columns and labels:
[1] = test system: Cynomolgus monkey; experiment: Uptake in anesthetized cynomolgus monkey thalamus after 65.0 mins; format: ADME, organism-based; conditions: in vivo
In short: (§1)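 Baseline microPET (Concorde P4) scan in anesthetized cynomolgus monkeys after injection of the carbon-11 labeled tracer, with no chase drug. Regional brain time-activity curves were followed over the scan. Tracer radiochemical purity and specific activity were determined by analytical HPLC at the time of injection.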

[2] = test system: Cynomolgus monkey; experiment: Uptake in anesthetized cynomolgus monkey thalamus after 105.0 mins; format: ADME, organism-based; conditions: in vivo, 1.75 h; in short: as §1
[3] = test system: Cynomolgus monkey; experiment: Uptake in anesthetized cynomolgus monkey caudate after 2.5 mins; format: ADME, organism-based, Caudate nucleus; conditions: in vivo
In short: (§2)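 Baseline microPET (Concorde P4) regional brain time-activity curves in anesthetized cynomolgus monkey following injection of the [11C]-labelled tracer, with radioactivity followed over the scan.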

[4] = test system: Cynomolgus monkey; experiment: Uptake in anesthetized cynomolgus monkey medulla after 35.0 mins; format: ADME, organism-based, Medulla of organ; conditions: in vivo
In short: (§3)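 Baseline microPET scan (P4 scanner) of anesthetized cynomolgus monkeys after injection of the carbon-11 labelled nortropane tracer. Two baseline studies were run per tracer. Radioactivity was followed over time in regional brain time-activity curves.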

[5] = test system: Cynomolgus monkey; experiment: Ratio of uptake in occipital to cerebellum of anesthetized cynomolgus monkey after 85 mins; format: ADME, organism-based; conditions: in vivo
In short: (§4)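 Baseline microPET (Concorde P4) in anesthetized cynomolgus monkey after injection of the [11C]-labelled tracer. Regional time-activity curves were taken, and each region's uptake was divided by cerebellum uptake (low-SERT reference) at 65, 85 and 105 min postinjection.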

[6] = test system: Cynomolgus monkey; experiment: Uptake in anesthetized cynomolgus monkey medulla after 15.5 mins; format: ADME, organism-based, Medulla of organ; conditions: in vivo; in short: as §3
[7] = test system: Cynomolgus monkey; experiment: Ratio of uptake in caudate to cerebellum of anesthetized cynomolgus monkey after 85 mins; format: ADME, organism-based; conditions: in vivo; in short: as §4
[8] = test system: Cynomolgus monkey; experiment: Uptake in anesthetized cynomolgus monkey putamen after 15.5 mins; format: ADME, organism-based; conditions: in vivo; in short: as §1
[9] = test system: Cynomolgus monkey; experiment: Uptake in anesthetized cynomolgus monkey putamen after 115.0 mins; format: ADME, organism-based; conditions: in vivo; in short: as §1
[10] = test system: Cynomolgus monkey; experiment: Uptake in anesthetized cynomolgus monkey medulla after 55.0 mins; format: ADME, organism-based, Medulla of organ; conditions: in vivo; in short: as §3
[11] = test system: Cynomolgus monkey; experiment: Uptake in anesthetized cynomolgus monkey medulla after 115.0 mins; format: ADME, organism-based, Medulla of organ; conditions: in vivo; in short: as §3
[12] = test system: Cynomolgus monkey; experiment: Uptake in anesthetized cynomolgus monkey occipital after 55.0 mins; format: ADME, organism-based, Occipital cortex; conditions: in vivo; in short: as §3
[13] = test system: Cynomolgus monkey; experiment: Ratio of uptake in frontal to cerebellum of anesthetized cynomolgus monkey after 85 mins; format: ADME, organism-based; conditions: in vivo; in short: as §4
[14] = test system: Cynomolgus monkey; experiment: Ratio of uptake in thalamus to cerebellum of anesthetized cynomolgus monkey after 85 mins; format: ADME, organism-based; conditions: in vivo; in short: as §4
[15] = test system: Cynomolgus monkey; experiment: Uptake in anesthetized cynomolgus monkey frontal after 9.5 mins; format: ADME, organism-based, Frontal cortex; conditions: in vivo; in short: as §3
[16] = test system: Cynomolgus monkey; experiment: Uptake in anesthetized cynomolgus monkey cerebellum after 115.0 mins; format: ADME, organism-based; conditions: in vivo; in short: as §2
[17] = test system: Cynomolgus monkey; experiment: Uptake in anesthetized cynomolgus monkey thalamus after 9.5 mins; format: ADME, organism-based; conditions: in vivo; in short: as §1
[18] = test system: Cynomolgus monkey; experiment: Uptake in anesthetized cynomolgus monkey pons after 1.5 mins; format: ADME, organism-based, Macaca mulatta; conditions: rhesus monkey, in vivo, 0.025 h; in short: as §3
[19] = test system: Cynomolgus monkey; experiment: Uptake in anesthetized cynomolgus monkey medulla after 0.5 mins; format: ADME, organism-based, Medulla of organ; conditions: in vivo; in short: as §3
[20] = test system: Cynomolgus monkey; experiment: Uptake in anesthetized cynomolgus monkey caudate after 45.0 mins; format: ADME, organism-based, Caudate nucleus; conditions: in vivo, 0.75 h; in short: as §2
[21] = test system: Cynomolgus monkey; experiment: Uptake in anesthetized cynomolgus monkey midbrain after 55.0 mins; format: ADME, organism-based; conditions: in vivo; in short: as §3
[22] = test system: Cynomolgus monkey; experiment: Ratio of uptake in pons to cerebellum of anesthetized cynomolgus monkey after 65 mins; format: ADME, organism-based; conditions: in vivo; in short: as §4
[23] = test system: Cynomolgus monkey; experiment: Uptake in anesthetized cynomolgus monkey frontal after 105.0 mins; format: ADME, organism-based, Frontal cortex; conditions: in vivo, 1.75 h; in short: as §3
[24] = test system: Cynomolgus monkey; experiment: Uptake in anesthetized cynomolgus monkey occipital after 15.5 mins; format: ADME, organism-based, Macaca mulatta, Occipital cortex; conditions: rhesus monkey, in vivo; in short: as §3
[25] = test system: Cynomolgus monkey; experiment: Uptake in anesthetized cynomolgus monkey frontal after 0.5 mins; format: ADME, organism-based, Frontal cortex; conditions: in vivo; in short: as §2
[26] = test system: Cynomolgus monkey; experiment: Uptake in anesthetized cynomolgus monkey midbrain after 95.0 mins; format: ADME, organism-based; conditions: in vivo; in short: as §3
[27] = test system: Cynomolgus monkey; experiment: Uptake in anesthetized cynomolgus monkey midbrain after 0.5 mins; format: ADME, organism-based; conditions: in vivo; in short: as §3
[28] = test system: Cynomolgus monkey; experiment: Ratio of uptake in pons to cerebellum of anesthetized cynomolgus monkey after 105 mins; format: ADME, organism-based; conditions: in vivo, 1.75 h; in short: as §4
[29] = test system: Cynomolgus monkey; experiment: Uptake in anesthetized cynomolgus monkey frontal after 45.0 mins; format: ADME, organism-based, Frontal cortex; conditions: in vivo, 0.75 h; in short: as §3
[30] = test system: Cynomolgus monkey; experiment: Uptake in anesthetized cynomolgus monkey medulla after 9.5 mins; format: ADME, organism-based, Medulla of organ; conditions: in vivo; in short: as §3
[31] = test system: Cynomolgus monkey; experiment: Uptake in anesthetized cynomolgus monkey occipital after 0.5 mins; format: ADME, organism-based, Occipital cortex; conditions: in vivo; in short: as §3
[32] = test system: Cynomolgus monkey; experiment: Uptake in anesthetized cynomolgus monkey cerebellum after 18.5 mins; format: ADME, organism-based, Macaca mulatta; conditions: rhesus monkey, in vivo; in short: as §2
[33] = test system: Cynomolgus monkey; experiment: Uptake in anesthetized cynomolgus monkey frontal after 35.0 mins; format: ADME, organism-based, Frontal cortex; conditions: in vivo; in short: as §3
[34] = test system: Cynomolgus monkey; experiment: Uptake in anesthetized cynomolgus monkey caudate after 35.0 mins; format: ADME, organism-based, Caudate nucleus; conditions: in vivo; in short: as §2

SMILES: [11CH3]OC(=O)[C@@H]1C2CCC(C[C@@H]1c1cccc(/C=C/I)c1)N2 (some centres undefined)
- Drug uptake [1]: 6.9
- Drug uptake [2]: 6.3
- Drug uptake [3]: 0.89
- Drug uptake [4]: 7.36
- Ratio [5]: 1
- Drug uptake [6]: 6.72
- Ratio [7]: 1.5
- Drug uptake [8]: 6.17
- Drug uptake [9]: 6.28
- Drug uptake [10]: 7.26
- Drug uptake [11]: 6.11
- Drug uptake [12]: 4.58
- Ratio [13]: 1.1
- Ratio [14]: 1.8
- Drug uptake [15]: 3.33
- Drug uptake [16]: 3.05
- Drug uptake [17]: 5.29
- Drug uptake [18]: 0.29
- Drug uptake [19]: 0.02
- Drug uptake [20]: 5.77
- Drug uptake [21]: 7.57
- Ratio [22]: 1.4
- Drug uptake [23]: 3.42
- Drug uptake [24]: 4.69
- Drug uptake [25]: 0.01
- Drug uptake [26]: 7.11
- Drug uptake [27]: 0.01
- Ratio [28]: 1.8
- Drug uptake [29]: 4.13
- Drug uptake [30]: 6.22
- Drug uptake [31]: 0.01
- Drug uptake [32]: 5.74
- Drug uptake [33]: 4.13
- Drug uptake [34]: 5.74
